In ChEMBL document CHEMBL1255347, “Multiclonal outbreak of Klebsiella pneumoniae producing extended-spectrum beta-lactamase CTX-M-2 and novel variant CTX-M-59 in a neonatal intensive care unit in Brazil” (2008) one finds MIC data, which are given here for three molecules.

In brackets after ≈: the same amount, converted by molar mass.

The test system of one assay is Klebsiella pneumoniae. Nature of the assay: Antimicrobial activity against CTX-M-2 and TEM-1 producing Klebsiella pneumoniae transconjugants/transformants with PFGE pulsotype H by Etest. In kind it is functional.
Settings: not given
Put shortly:
(§1)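 The recipient was E. coli XL1-Blue Rifr NAr. Plasmids moved by broth mating, with transconjugants selected on LB agar containing ampicillin, rifampin and nalidixic acid, each at 50 μg/ml. Where mating failed, alkaline-lysis plasmid extracts were electroporated and selected on ampicillin 50 μg/ml. β-lactam MICs were read by Etest, with and without clavulanic acid.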
By MIC is commonly meant the lowest concentration that inhibits growth of the organism. A high value points to a less susceptible organism. Molecule GENTAMICIN gave an MIC above 256 µg/mL.

The subject of a further assay is Klebsiella pneumoniae. Briefly: Antimicrobial activity against CTX-M-2 producing Klebsiella pneumoniae with PFGE pulsotype A by Etest.
Settings: not given
Type of assay: functional. In a few lines:
(§2)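 Clinical K. pneumoniae isolates from a neonatal ICU outbreak near São Paulo were typed by XbaI PFGE using Tenover criteria. Cultures were grown in LB broth at 37°C. Etest MICs followed the manufacturer's instructions, with cefotaxime and ceftazidime each tested with and without clavulanic acid.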
For the molecule `O=C(O)c1cn(C2CC2)c2cc(N3CCNCC3)c(F)cc2c1=O` [CIPROFLOXACIN], the minimal inhibitory concentration (MIC) was found to be 0.023 µg/mL (≈ 0.0694 µM).

The molecule GENTAMICIN gave an MIC above 256 µg/mL.

In a further assay the test system is Klebsiella pneumoniae. Nature of the assay: Antimicrobial activity against CTX-M-59 and TEM-1 producing Klebsiella pneumoniae transconjugants/transformants with PFGE pulsotype E by Etest. In kind it is functional.
Settings: not given
Put shortly:
as §1
GENTAMICIN registered an MIC above 256 µg/mL.

A further assay relates to Klebsiella pneumoniae. Briefly: Antimicrobial activity against CTX-M-59 producing Klebsiella pneumoniae with PFGE pulsotype C by Etest. In kind it is functional.
Settings: not given
On to `CO/N=C(\C(=O)N[C@@H]1C(=O)N2C(C(=O)[O-])=C(C[N+]3(C)CCCC3)CS[C@H]12)c1csc(N)n1`, for which the MIC worked out at 256 µg/mL (≈ 533 µM).

In the case of `O=C(O)c1cn(C2CC2)c2cc(N3CCNCC3)c(F)cc2c1=O` [CIPROFLOXACIN], it took 0.032 µg/mL (≈ 0.0966 µM) to inhibit growth (MIC).

In turn, GENTAMICIN had a minimum inhibitory concentration (MIC) above 256 µg/mL.

The next assay has as its system Klebsiella pneumoniae. Briefly: Antimicrobial activity against CTX-M-2 producing Klebsiella pneumoniae with PFGE pulsotype J by Etest. Type of assay: functional.
Settings: not given
Take `CO/N=C(\C(=O)N[C@@H]1C(=O)N2C(C(=O)[O-])=C(C[N+]3(C)CCCC3)CS[C@H]12)c1csc(N)n1`: the MIC came to 12 µg/mL (≈ 25 µM).

In turn, `O=C(O)c1cn(C2CC2)c2cc(N3CCNCC3)c(F)cc2c1=O` [CIPROFLOXACIN] registered an MIC of 0.023 µg/mL (≈ 0.0694 µM).

The test system of a further assay is Klebsiella pneumoniae. Briefly: Antimicrobial activity against CTX-M-2 and TEM-1 producing Klebsiella pneumoniae transconjugants/transformants with PFGE pulsotype F by Etest.
Settings: not given
In kind it is functional. In a few lines: as §1
Molecule GENTAMICIN showed an MIC above 256 µg/mL.

A further assay concerns Escherichia coli. Briefly: Antimicrobial activity against Escherichia coli str. K-12 substr. DH10B harboring plasmid CTX-M-2. Type of assay: functional. The settings on record: K-12 DH10B. Put shortly: (§3)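 blaCTX-M PCR products were cut with XbaI/BamHI and cloned into pBC-SK(−), then electroporated into E. coli DH10B. Transformants were selected on LB agar with ampicillin 50 μg/ml and chloramphenicol 30 μg/ml, and sequences were confirmed. These clones were used for β-lactam MICs, with and without clavulanic acid.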
`CO/N=C(\C(=O)N[C@@H]1C(=O)N2C(C(=O)[O-])=C(C[N+]3(C)CCCC3)CS[C@H]12)c1csc(N)n1` gave an MIC of 4 µg/mL (≈ 8.32 µM).

For the next assay, the system named is Klebsiella pneumoniae. Briefly: Antimicrobial activity against CTX-M-2 and TEM-1 producing Klebsiella pneumoniae transconjugants/transformants with PFGE pulsotype B by Etest. In kind it is functional.
Settings: not given
In a few lines: as §1
`CO/N=C(\C(=O)N[C@@H]1C(=O)N2C(C(=O)[O-])=C(C[N+]3(C)CCCC3)CS[C@H]12)c1csc(N)n1` displayed an MIC of 256 µg/mL (≈ 533 µM).

Molecule GENTAMICIN gave an MIC above 256 µg/mL.

A further assay concerns Klebsiella pneumoniae. Nature of the assay: Antimicrobial activity against SHV-5 producing Klebsiella pneumoniae with PFGE pulsotype D by Etest. In kind it is functional.
Settings: not given
Put shortly: as §2
Consider `CO/N=C(\C(=O)N[C@@H]1C(=O)N2C(C(=O)[O-])=C(C[N+]3(C)CCCC3)CS[C@H]12)c1csc(N)n1`, for which the MIC was 4 µg/mL (≈ 8.32 µM).

In the case of `O=C(O)c1cn(C2CC2)c2cc(N3CCNCC3)c(F)cc2c1=O` [CIPROFLOXACIN], 0.023 µg/mL (≈ 0.0694 µM) was the least that counted as inhibitory (MIC).

Turning to GENTAMICIN, the MIC was found to be 24 µg/mL.

Another assay deals with Escherichia coli. Briefly: Antimicrobial activity against Escherichia coli str. K-12 substr. DH10B harboring plasmid CTX-M-59. In kind it is functional. The settings on record: K-12 DH10B. In a few lines: as §3
`CO/N=C(\C(=O)N[C@@H]1C(=O)N2C(C(=O)[O-])=C(C[N+]3(C)CCCC3)CS[C@H]12)c1csc(N)n1` registered an MIC of 4 µg/mL (≈ 8.32 µM).

Another assay concerns Klebsiella pneumoniae. Briefly: Antimicrobial activity against CTX-M-2 and TEM-1 producing Klebsiella pneumoniae transconjugants/transformants with PFGE pulsotype J by Etest. Type of assay: functional.
Settings: not given
In a few lines: as §1
Molecule GENTAMICIN came in with an MIC of 128 µg/mL.

The next assay concerns Klebsiella pneumoniae. Nature of the assay: Antimicrobial activity against CTX-M-2 producing Klebsiella pneumoniae with PFGE pulsotype B by Etest. Type of assay: functional.
Settings: not given
In a few lines: as §2
The molecule `CO/N=C(\C(=O)N[C@@H]1C(=O)N2C(C(=O)[O-])=C(C[N+]3(C)CCCC3)CS[C@H]12)c1csc(N)n1` displayed an MIC of 128 µg/mL (≈ 266 µM).

As to `O=C(O)c1cn(C2CC2)c2cc(N3CCNCC3)c(F)cc2c1=O` [CIPROFLOXACIN], the MIC is 0.032 µg/mL (≈ 0.0966 µM).

GENTAMICIN came in with an MIC above 256 µg/mL.

The test system of another assay is Klebsiella pneumoniae. Nature of the assay: Antimicrobial activity against CTX-M-59 producing Klebsiella pneumoniae with PFGE pulsotype E by Etest. In kind it is functional.
Settings: not given
Take `O=C(O)c1cn(C2CC2)c2cc(N3CCNCC3)c(F)cc2c1=O` [CIPROFLOXACIN]: the lowest concentration to inhibit growth (MIC) was 0.032 µg/mL (≈ 0.0966 µM).

GENTAMICIN displayed an MIC above 256 µg/mL.

Another assay has as its system Klebsiella pneumoniae. Briefly: Antimicrobial activity against CTX-M-2 producing Klebsiella pneumoniae with PFGE pulsotype H by Etest.
Settings: not given
In kind it is functional. In a few lines:
as §2
The molecule `CO/N=C(\C(=O)N[C@@H]1C(=O)N2C(C(=O)[O-])=C(C[N+]3(C)CCCC3)CS[C@H]12)c1csc(N)n1` came in with an MIC above 256 µg/mL.

For `O=C(O)c1cn(C2CC2)c2cc(N3CCNCC3)c(F)cc2c1=O` [CIPROFLOXACIN], the MIC is 0.023 µg/mL (≈ 0.0694 µM).

As to GENTAMICIN, the MIC was above 256 µg/mL.

For another assay, the system named is Klebsiella pneumoniae. Briefly: Antimicrobial activity against CTX-M-59 producing Klebsiella pneumoniae with PFGE pulsotype G by Etest. Type of assay: functional.
Settings: not given
In a few lines:
as §2
The molecule `CO/N=C(\C(=O)N[C@@H]1C(=O)N2C(C(=O)[O-])=C(C[N+]3(C)CCCC3)CS[C@H]12)c1csc(N)n1` came in with an MIC of 32 µg/mL (≈ 66.6 µM).

In the case of `O=C(O)c1cn(C2CC2)c2cc(N3CCNCC3)c(F)cc2c1=O` [CIPROFLOXACIN], the MIC is 0.125 µg/mL (≈ 0.377 µM).

Turning to GENTAMICIN, the MIC was above 256 µg/mL.

In another assay the test system is Klebsiella pneumoniae. Nature of the assay: Antimicrobial activity against CTX-M-2 producing Klebsiella pneumoniae with PFGE pulsotype F by Etest. Type of assay: functional.
Settings: not given
Regarding `CO/N=C(\C(=O)N[C@@H]1C(=O)N2C(C(=O)[O-])=C(C[N+]3(C)CCCC3)CS[C@H]12)c1csc(N)n1`, the MIC was above 256 µg/mL.

GENTAMICIN returned an MIC above 256 µg/mL.

For another assay, the system named is Klebsiella pneumoniae. Nature of the assay: Antimicrobial activity against CTX-M-2 and TEM-1 producing Klebsiella pneumoniae transconjugants/transformants with PFGE pulsotype I by Etest.
Settings: not given
Type of assay: functional. Put shortly: as §1
The molecule GENTAMICIN showed an MIC above 256 µg/mL.

In a further assay the test system is Klebsiella pneumoniae. Nature of the assay: Antimicrobial activity against SHV-5 producing Klebsiella pneumoniae transconjugants/transformants with PFGE pulsotype D by Etest. Type of assay: functional.
Settings: not given
In a few lines: as §1
For the molecule `CO/N=C(\C(=O)N[C@@H]1C(=O)N2C(C(=O)[O-])=C(C[N+]3(C)CCCC3)CS[C@H]12)c1csc(N)n1`, the lowest concentration to inhibit growth (MIC) was 1.5 µg/mL (≈ 3.12 µM).

The molecule GENTAMICIN returned an MIC of 24 µg/mL.

Another assay concerns Klebsiella pneumoniae. Briefly: Antimicrobial activity against CTX-M-59 and TEM-1 producing Klebsiella pneumoniae transconjugants/transformants with PFGE pulsotype G by Etest.
Settings: not given
Type of assay: functional. In a few lines: as §1
As for GENTAMICIN, the MIC was above 256 µg/mL.

The next assay concerns Klebsiella pneumoniae. Nature of the assay: Antimicrobial activity against CTX-M-59 and TEM-1 producing Klebsiella pneumoniae transconjugants/transformants with PFGE pulsotype C by Etest. Type of assay: functional.
Settings: not given
In a few lines: as §1
With GENTAMICIN, the MIC is above 256 µg/mL.

The test system of a further assay is Klebsiella pneumoniae. Nature of the assay: Antimicrobial activity against CTX-M-2 and TEM-1 producing Klebsiella pneumoniae transconjugants/transformants with PFGE pulsotype A by Etest. In kind it is functional.
Settings: not given
In a few lines:
as §1
As for GENTAMICIN, the MIC was above 256 µg/mL.

Another assay concerns Klebsiella pneumoniae. Briefly: Antimicrobial activity against CTX-M-2 producing Klebsiella pneumoniae with PFGE pulsotype I by Etest. In kind it is functional.
Settings: not given
Molecule `CO/N=C(\C(=O)N[C@@H]1C(=O)N2C(C(=O)[O-])=C(C[N+]3(C)CCCC3)CS[C@H]12)c1csc(N)n1` showed an MIC of 256 µg/mL (≈ 533 µM).

In turn, `O=C(O)c1cn(C2CC2)c2cc(N3CCNCC3)c(F)cc2c1=O` [CIPROFLOXACIN] had an MIC of 0.032 µg/mL (≈ 0.0966 µM).

The molecule GENTAMICIN came in with an MIC of 256 µg/mL.
